In ChEMBL document CHEMBL1126834, “Chemistry, binding affinities, and behavioral properties of a new class of "antineophobic" mitochondrial DBI receptor complex (mDRC) ligands” (J Med Chem, 1993):

How the values were obtained:
Translocator protein = Translocator protein (Rattus norvegicus, UniProt P16257); experiment: Binding affinity against mitochondrial DBI complex (peripheral benzodiazepine receptor) using primary cultures of glial cells
Outline: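 Glia from cerebella of 8-day-old Sprague–Dawley rat pups, trypsin-dissociated and grown 14 days (~95% astroglia). Cells lysed in 50 mM Hepes pH 7.4, 4 μg protein per tube. Incubated with [3H]4'-chlorodiazepam and competitor for 90 min at 4 °C, then filtered. Nonspecific binding defined with 10 μM 4'-chlorodiazepam. Triplicate competition curves; IC50 by nonlinear regression, converted to Ki (Bylund–Yamamura).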

[1] = biological target: GABA-A receptor; anion channel; experiment: Inhibitory activity at GABA A receptor, measured by the ability to displace [3H]zolpidem from GABA A receptor in rat brain; format: tissue-based
[2] = biological target: GABA-A receptor; anion channel; experiment: Inhibitory activity at GABA A receptor, measured by the ability to displace [35S]TBPS from GABA A receptor in rat brain; format: tissue-based
Cannabinoid receptor 1 = Cannabinoid receptor 1 (Rattus norvegicus, UniProt P20272); experiment: Inhibitory activity, measured by displacement [3H]CP-55940 from cannabinoid receptor (CB1) in rat brain; format: tissue-based
Adrenergic receptor beta = Adrenergic receptor beta (Rattus norvegicus, UniProt P18090+P10608+P26255); experiment: Inhibitory activity by measuring its ability to displace [125I]pindolol from beta-adrenergic receptor in rat brain; format: tissue-based
[3] = Inhibitory activity by measuring its ability to displace [3H]glycine from glycine receptor in rat brain; format: tissue-based
[4] = biological target: Adrenergic receptor alpha; experiment: Inhibitory activity by measuring its ability to displace [3H]WB-4101 from alpha-adrenergic receptor in rat brain; format: tissue-based
[5] = biological target: GABA-A receptor; anion channel; experiment: Inhibitory activity at GABA A receptor, measured by the ability to displace [3H]flumazenil from GABA A receptor in rat brain; format: tissue-based
Opioid receptor = Opioid receptor (Rattus norvegicus, UniProt P33533+P34975+P33535); experiment: Displacement of [3H]naxolone from opiate receptor of rat brain
[6] = biological target: GABA-A receptor; anion channel; experiment: Inhibitory activity at GABA A receptor, measured by the ability to displace [3H]GABA from GABA A receptor in rat brain; format: tissue-based
[7] = biological target: T1, Gastrin/cholecystokinin type B receptor (Rattus norvegicus, UniProt P30553); experiment: Inhibitory activity by measuring its ability to displace [3H]L-365260 from cholecystokinin receptor in rat brain; format: tissue-based
T1 sequence (P30553 whole entry): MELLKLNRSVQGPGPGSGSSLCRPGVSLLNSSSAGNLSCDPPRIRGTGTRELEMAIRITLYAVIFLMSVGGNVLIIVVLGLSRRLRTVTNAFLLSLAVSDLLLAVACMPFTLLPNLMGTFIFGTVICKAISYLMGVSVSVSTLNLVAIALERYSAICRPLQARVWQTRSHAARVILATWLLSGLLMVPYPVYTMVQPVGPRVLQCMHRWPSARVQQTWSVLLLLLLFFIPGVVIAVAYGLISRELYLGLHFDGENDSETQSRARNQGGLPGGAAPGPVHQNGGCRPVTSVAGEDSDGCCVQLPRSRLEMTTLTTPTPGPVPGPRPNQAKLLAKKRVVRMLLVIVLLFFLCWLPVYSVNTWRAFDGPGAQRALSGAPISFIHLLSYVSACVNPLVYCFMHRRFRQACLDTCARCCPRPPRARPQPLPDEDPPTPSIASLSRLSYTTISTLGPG

[8] = Inhibitory activity at GABA B receptor, measured by the ability to displace [3H]baclofen from GABA B receptor in rat brain; format: tissue-based
Glutamate NMDA receptor = experiment: Inhibitory activity by measuring its ability to displace [3H]-MK-801 from glutamate(NMDA) receptor in rat brain; format: tissue-based
[9] = biological target: Sigma receptor (Rattus norvegicus); experiment: Tested for inhibitory activity by measuring its ability to displace [3H]3-PPP from sigma receptor in rat brain
[10] = Tested for inhibitory activity by measuring its ability to displace [3H]AMPA from glutamate (non-NMDA) receptor in rat brain; format: tissue-based
[11] = Inhibitory activity by measuring its ability to displace [3H]spiperone from dopamine or serotonin 5-HT-1 receptors in rat brain; format: tissue-based
[12] = biological target: Serotonin 2 (5-HT2) receptor (Rattus norvegicus); experiment: Inhibitory activity by measuring its ability to displace [3H]ketanserin from serotonin receptor in rat brain
[13] = biological target: Adrenergic receptor alpha; experiment: Inhibitory activity by measuring its ability to displace [3H]clonidine from alpha-adrenergic receptor in rat brain; format: tissue-based

Translocator protein, sequence (P16257 whole entry, looked up): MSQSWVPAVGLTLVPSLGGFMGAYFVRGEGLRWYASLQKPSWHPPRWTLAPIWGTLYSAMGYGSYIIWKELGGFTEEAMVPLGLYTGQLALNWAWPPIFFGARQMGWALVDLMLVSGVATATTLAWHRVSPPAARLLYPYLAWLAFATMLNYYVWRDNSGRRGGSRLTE
Cannabinoid receptor 1, sequence (P20272 whole entry): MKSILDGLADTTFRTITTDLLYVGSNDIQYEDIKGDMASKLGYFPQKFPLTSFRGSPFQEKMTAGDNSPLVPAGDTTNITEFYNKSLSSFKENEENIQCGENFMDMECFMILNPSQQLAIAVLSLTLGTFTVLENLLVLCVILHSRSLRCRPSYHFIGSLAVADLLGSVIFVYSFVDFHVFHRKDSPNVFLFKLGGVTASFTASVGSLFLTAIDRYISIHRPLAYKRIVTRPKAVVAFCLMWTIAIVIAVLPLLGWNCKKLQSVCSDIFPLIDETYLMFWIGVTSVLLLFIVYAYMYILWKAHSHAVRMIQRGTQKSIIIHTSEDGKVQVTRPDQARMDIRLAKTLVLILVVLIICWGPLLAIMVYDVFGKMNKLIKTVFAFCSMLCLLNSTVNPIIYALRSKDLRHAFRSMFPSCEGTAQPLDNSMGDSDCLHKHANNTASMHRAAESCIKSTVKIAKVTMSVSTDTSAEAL

Ki (Translocator protein): 0.1 µM | IC50 [1]: > 1 µM | IC50 [2]: > 1 µM | IC50 (Cannabinoid receptor 1): > 1 µM | IC50 (Adrenergic receptor beta): > 1 µM | IC50 [3]: > 1 µM | IC50 [4]: > 1 µM | IC50 [5]: > 1 µM | IC50 (Opioid receptor): > 1 µM | IC50 [6]: > 1 µM | IC50 [7]: > 1 µM | IC50 [8]: > 1 µM | IC50 (Glutamate NMDA receptor): > 1 µM | IC50 [9]: > 1 µM | IC50 [10]: > 1 µM | IC50 [11]: > 1 µM | IC50 [12]: > 1 µM | IC50 [13]: > 1 µM
Structure (SMILES): CCCN(CCC)C(=O)Cc1c(-c2ccc(F)cc2)[nH]c2ccccc12
